Experimental data pooled from the literature.
Compare with care: the assays were run in different laboratories.
Organism: Staphylococcus aureus
Effect on: microbial growth

| SMILES | assay | system | setting | MIC |
| --- | --- | --- | --- | --- |
| Cc1ccc2[nH]c3c(c2c1)CCCC3NCCc1ccc(O)cc1 (stereo not shown) | broth dilution | ATCC29213 | – | 16 µg/mL |
| O=C(CCCCc1ccccc1)CP(=O)(O)O | – | ATCC33591 MRSA | drug-resistant strain | > 200 µg/mL |
| CCN1CCN(C(=O)Cc2ccc(Nc3ncc(F)c(Nc4ccc(C(=O)Nc5ccccc5Cl)cc4)n3)cc2)CC1 | – | NCTC8325 | – | > 30 µM |
| Cc1ccc2nc(-c3c4ccccc4cc4ccccc34)[nH]c2c1 | broth dilution | ATCC43300 MRSA | drug-resistant strain | 128 µg/mL |
| CO/N=C(\C(=O)N[C@@H]1C(=O)N2C(C(=O)O)=C(CSc3nc(=O)c(=O)[nH]n3C)CS[C@H]12)c1csc(N)n1 | – | USA300 | – | 64 µg/mL |
| CN[C@H](CC(C)C)C(=O)N[C@H]1C(=O)N[C@@H](CC(N)=O)C(=O)N[C@H]2C(=O)N[C@H]3C(=O)N[C@H](C(=O)N[C@H](C(=O)O)c4cc(O)cc(O)c4-c4cc3ccc4O)[C@H](O)c3ccc(c(Cl)c3)Oc3cc2cc(c3O[C@@H]2O[C@H](CO)[C@@H](O)[C@H](O)[C@H]2O[C@H]2C[C@](C)(N)[C@H](O)[C@H](C)O2)Oc2ccc(cc2Cl)[C@H]1O | broth dilution | ATCC25923 | – | 1 µg/mL |
| C=CCCCCCCCCC(=O)C(F)(F)P(=O)(O)O | – | ATCC33591 MRSA | drug-resistant strain | > 200 µg/mL |
| CN[C@H](CC(C)C)C(=O)N[C@H]1C(=O)N[C@@H](CC(N)=O)C(=O)N[C@H]2C(=O)N[C@H]3C(=O)N[C@H](C(=O)N[C@H](C(=O)O)c4cc(O)cc(O)c4-c4cc3ccc4O)[C@H](O)c3ccc(c(Cl)c3)Oc3cc2cc(c3O[C@@H]2O[C@H](CO)[C@@H](O)[C@H](O)[C@H]2O[C@H]2C[C@](C)(N)[C@H](O)[C@H](C)O2)Oc2ccc(cc2Cl)[C@H]1O | broth dilution | BAA44 MRSA | drug-resistant strain | 0.59 µM |
| O=[N+]([O-])c1ccc(-c2nc3cccc(O)c3[nH]2)o1 | broth dilution | ATCC700699 MRSA | drug-resistant strain | 2 µg/mL |
| CCCCCCNC(=S)Nc1cccc(-c2cc(C(=O)OC)no2)c1 | broth dilution | ATCC29213 | – | > 64 µg/mL |
| CN[C@H](CC(C)C)C(=O)N[C@H]1C(=O)N[C@@H](CC(N)=O)C(=O)N[C@H]2C(=O)N[C@H]3C(=O)N[C@H](C(=O)N[C@H](C(=O)O)c4cc(O)cc(O)c4-c4cc3ccc4O)[C@H](O)c3ccc(c(Cl)c3)Oc3cc2cc(c3O[C@@H]2O[C@H](CO)[C@@H](O)[C@H](O)[C@H]2O[C@H]2C[C@](C)(N)[C@H](O)[C@H](C)O2)Oc2ccc(cc2Cl)[C@H]1O | – | ATCC33592 | drug-resistant strain | 0.39 µg/mL |
| COC(=O)c1cc(-c2cccc(NC(=O)Nc3ccc(C)cc3)c2)on1 | broth dilution | ATCC29213 | – | > 64 µg/mL |
| Cc1ccc2[nH]c3c(c2c1)CCCC3NCCc1ccc(Br)cc1 (stereo not shown) | broth dilution | MRSA USA300 | – | 4 µg/mL |
| CCCCCC/C=C\CCCCCCCCCC(=O)CP(=O)(O)O | – | ATCC33591 MRSA | drug-resistant strain | 100 µg/mL |
| C/C(=C\C(=O)OCCCCCCCCC(=O)O)C[C@@H]1OC[C@H](C[C@@H]2O[C@H]2[C@@H](C)[C@H](C)O)[C@@H](O)[C@H]1O | – | BAA1556 MRSA | drug-resistant strain | > 8000 µM |
| CCOc1ccc(-c2nc3ccc(C)cc3[nH]2)cc1 | broth dilution | ATCC43300 MRSA | drug-resistant strain | 256 µg/mL |
| O=C(N[C@H](CO)[C@H](O)c1ccc([N+](=O)[O-])cc1)C(Cl)Cl | – | USA300 | – | 4 µg/mL |
| CC(C)C[C@H](NC(=O)[C@@H](NC(=O)N[C@H](C(=O)O)C(C)C)[C@@H]1CCNC(=N)N1)C(=O)NCCCN[C@H](C(=O)O)[C@H](O[C@@H]1O[C@H](CN)[C@@H](O)[C@H]1O)[C@H]1O[C@@H](n2ccc(=O)[nH]c2=O)[C@H](O)[C@@H]1O | – | NEWMAN | – | > 80 µg/mL |
| Cc1cc(Cl)ccc1-c1ccc(/C=C2\SC(=S)N(CC(=O)O)C2=O)o1 | broth dilution | MRSA USA300 | drug-resistant strain | 8 to 64 µg/mL |
| Cc1ccccc1-n1c(Cn2ncc3c(N)ncnc32)nc2cccc(C)c2c1=O | – | NCTC8325 | – | > 30 µM |
| CC1(C)CC[C@]2(C(=O)O)CC[C@]3(C)C(=CC[C@@H]4[C@@]5(C)CC[C@H](O)C(C)(C)[C@@H]5CC[C@]43C)[C@@H]2C1 | – | 252 | – | 256 µg/mL |
| Cc1ccc2nc(-c3ccco3)[nH]c2c1 | broth dilution | ATCC43300 MRSA | drug-resistant strain | 256 µg/mL |
| CCC1C(=NOCc2cn(-c3ccccc3)nn2)CC(c2ccccc2)OC1c1ccccc1 (stereo not shown) | broth dilution | MTCC96 | 24 h | 50 µg/mL |

| SMILES | assay | system | setting | MIC |
| --- | --- | --- | --- | --- |
| Cc1ccc2nc(-c3ccc([N+](=O)[O-])cc3)[nH]c2c1 | broth dilution | ATCC43300 MRSA | drug-resistant strain | 256 µg/mL |
| COC(=O)c1cc(-c2cccc(NC(=O)Nc3ccccc3OC)c2)on1 | broth dilution | ATCC29213 | – | > 64 µg/mL |
| CCCCCCCCCCCC(=O)CP(=O)(O)O | – | ATCC33591 MRSA | drug-resistant strain | 100 µg/mL |
| COc1cccc(-c2nc3ccc(C)cc3[nH]2)c1 | broth dilution | ATCC43300 MRSA | drug-resistant strain | 256 µg/mL |
| CCCCCCC#Cc1cncc(-c2nnc(SCc3cc([N+](=O)[O-])cc([N+](=O)[O-])c3)n2C)c1 | – | MRSA | drug-resistant strain | ≥ 20 µg/mL |
| CCCCCCCC/C=C\CCCCCCCC(=O)C(F)(F)P(=O)(O)O | – | ATCC33591 MRSA | drug-resistant strain | > 200 µg/mL |
| COC(=O)c1cc(-c2cccc(NC(=S)Nc3cc(C(F)(F)F)cc(C(F)(F)F)c3)c2)on1 | broth dilution | ATCC29213 | – | 8 to 16 µg/mL |
| c1cncc(-c2nc3ccccc3[nH]2)c1 | broth dilution | ATCC43300 MRSA | drug-resistant strain | 256 µg/mL |
| COC(=O)c1cc(-c2cccc(NC(=S)Nc3cccc(Cl)c3)c2)on1 | broth dilution | ATCC29213 | – | > 64 µg/mL |
| CN[C@H](CC(C)C)C(=O)N[C@H]1C(=O)N[C@@H](CC(N)=O)C(=O)N[C@H]2C(=O)N[C@H]3C(=O)N[C@H](C(=O)N[C@H](C(=O)O)c4cc(O)cc(O)c4-c4cc3ccc4O)[C@H](O)c3ccc(c(Cl)c3)Oc3cc2cc(c3O[C@@H]2O[C@H](CO)[C@@H](O)[C@H](O)[C@H]2O[C@H]2C[C@](C)(N)[C@H](O)[C@H](C)O2)Oc2ccc(cc2Cl)[C@H]1O | broth dilution | ATCCBAA44 | drug-resistant strain | 1 µg/mL |
| C[C@H]1COc2c(N3CCN(C)CC3)c(F)cc3c(=O)c(C(=O)O)cn1c23 | broth dilution | ATCC29213 | – | 0.125 µg/mL |
| CC1(C)S[C@@H]2[C@H](NC(=O)Cc3ccccc3)C(=O)N2[C@H]1C(=O)O | – | USA300 | – | 128 µg/mL |
| CCC(CC)c1cc(CCN2CCCN(Cc3ccc(C(F)(F)F)cc3)CC2)nc(-c2ccncc2)n1 | – | ATCCBAA1717 | drug-resistant strain, clinical isolate | 4 µg/mL |
| N#CC(C#N)=Cc1ccc(O)c(O)c1 | – | NCTC8325 | – | > 30 µM |
| COc1cc(Cc2cnc(N)nc2N)cc(OC)c1OC | broth dilution | – | – | ~16.6 µM |
| CCCCCCCCCCCC(=O)C(F)(F)P(=O)(O)O | – | ATCC33591 MRSA | drug-resistant strain | > 200 µg/mL |
| COC(=O)c1cc(-c2cccc(NC(=O)Nc3cc(Cl)ccc3Cl)c2)on1 | broth dilution | ATCC29213 | – | > 64 µg/mL |
| CNC(=O)c1cc(Oc2ccc(NC(=O)Nc3cccc(C(F)(F)F)c3)cc2)ccn1 | – | NCTC8325 | – | > 100 µM |
| COC(=O)c1cc(-c2cccc(NC(=S)Nc3ccc(Cl)cc3)c2)on1 | broth dilution | ATCC29213 | – | > 64 µg/mL |
| CSc1ccc(-c2nc3ccc(C)cc3n2Cc2ccccc2)cc1 | broth dilution | ATCC43300 MRSA | drug-resistant strain | 256 µg/mL |
| COc1cccc(OC)c1C(=O)N[C@@H]1C(=O)N2[C@@H]1SC(C)(C)[C@@H]2C(=O)O | – | ATCCBAA1717 | drug-resistant strain, clinical isolate | > 64 µg/mL |
| Clc1ccc(-c2nc3ccccc3[nH]2)c(Cl)c1 | broth dilution | ATCC43300 MRSA | drug-resistant strain | 256 µg/mL |
| CC(=O)c1ccc(NC(=O)Nc2ccc(Cl)c(C(F)(F)F)c2)cc1 | – | NCTC8325 | – | 30 µM |
